Reference: ChEMBL document CHEMBL1152342, “Thiazomycins, thiazolyl peptide antibiotics from Amycolatopsis fastidiosa” (2009)
Values after ≈ are worked out from the molar mass of the structure shown.

How the values were obtained:
Assay type in all cases: functional
Staphylococcus aureus [1] = assay: Antibacterial activity against macrolide-sensitive, Linezolid, methicillin-resistant Staphylococcus aureus CL5814 after 20 hrs by twofold serial broth dilution method; conditions: CL5814, 20 h
Procedure, shortened: (§1)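 MICs by NCCLS (now CLSI) twofold serial broth dilution. Cation-adjusted Mueller Hinton broth was the standard medium, with CAMHB + 2.5% lysed horse blood used for certain strains. Cultures were incubated at 37 °C for 20 h before reading.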

Streptococcus pyogenes = assay: Antibacterial activity against Streptococcus pyogenes CL10440 after 20 hrs by twofold serial broth dilution method; conditions: CL10440, 20 h; procedure, shortened: as §1
Enterococcus faecium [2] = assay: Antibacterial activity against vancomycin, linezolid-resistant Enterococcus faecium CL5791 after 20 hrs by twofold serial broth dilution method in presence of 50% human serum; conditions: CL5791, 20 h; procedure, shortened: as §1
Staphylococcus aureus [3] = assay: Antibacterial activity against vancomycin-intermediate, macrolide, methicillin-resistant Staphylococcus aureus CL5706 after 20 hrs by twofold serial broth dilution method; conditions: CL5706, 20 h; procedure, shortened: as §1
Enterococcus faecalis [4] = assay: Antibacterial activity against vancomycin-sensitive Enterococcus faecalis CL8516 after 20 hrs by twofold serial broth dilution method; conditions: CL8516, 20 h; procedure, shortened: as §1
Streptococcus pneumoniae [5] = assay: Antibacterial activity against penicillin-sensitive Streptococcus pneumoniae CL8002 after 20 hrs by twofold serial broth dilution method; conditions: CL8002, 20 h; procedure, shortened: as §1
Staphylococcus aureus [6] = assay: Antibacterial activity against macrolide, methicillin-resistant Staphylococcus aureus CL5705 after 20 hrs by twofold serial broth dilution method; conditions: CL5705, 20 h; procedure, shortened: as §1
Enterococcus faecalis [7] = assay: Antibacterial activity against vancomycin, macrolide-resistant, linezolid-sensitive Enterococcus faecalis CL5246 after 20 hrs by twofold serial broth dilution method; conditions: CL5246, 20 h; procedure, shortened: as §1
Streptococcus pneumoniae [8] = assay: Antibacterial activity against penicillin-resistant Streptococcus pneumoniae CL5771 after 20 hrs by twofold serial broth dilution method; conditions: CL5771, 20 h; procedure, shortened: as §1
[9] = test system: Staphylococcus haemolyticus; assay: Antibacterial activity against ampicillin-sensitive Staphylococcus haemolyticus CL8544 after 20 hrs by twofold serial broth dilution method; conditions: CL8544, 20 h; procedure, shortened: as §1
Staphylococcus aureus [10] = assay: Antibacterial activity against methicillin-sensitive Staphylococcus aureus MB2865 after 20 hrs by twofold serial broth dilution method; conditions: MB2865, 20 h; procedure, shortened: as §1
Staphylococcus aureus [11] = assay: Antibacterial activity against macrolide, imipenem, methicillin-resistant Staphylococcus aureus MB5393 after 20 hrs by twofold serial broth dilution method; conditions: MB5393, 20 h; procedure, shortened: as §1
[12] = test system: Staphylococcus epidermidis; assay: Antibacterial activity against Staphylococcus epidermidis CL8040 after 20 hrs by twofold serial broth dilution method; conditions: CL8040, 20 h; procedure, shortened: as §1
Enterococcus faecium [13] = assay: Antibacterial activity against vancomycin, linezolid-resistant Enterococcus faecium CL5791 after 20 hrs by twofold serial broth dilution method; conditions: CL5791, 20 h; procedure, shortened: as §1
Staphylococcus aureus [14] = assay: Antibacterial activity against methicillin-sensitive Staphylococcus aureus MB2865 after 20 hrs by twofold serial broth dilution method in presence of 50% human serum; conditions: MB2865, 20 h; procedure, shortened: as §1
Candida albicans = assay: Antifungal activity against Candida albicans MY1055 after 20 hrs by twofold serial broth dilution method; conditions: MY1055, 20 h

Row | SMILES | MIC (Staphylococcus aureus [1]) [µg/mL] | MIC (Streptococcus pyogenes) [µg/mL] | MIC (Enterococcus faecium [2]) [µg/mL] | MIC (Staphylococcus aureus [3]) [µg/mL] | MIC (Enterococcus faecalis [4]) [µg/mL] | MIC (Streptococcus pneumoniae [5]) [µg/mL] | MIC (Staphylococcus aureus [6]) [µg/mL] | MIC (Enterococcus faecalis [7]) [µg/mL] | MIC (Streptococcus pneumoniae [8]) [µg/mL] | MIC [9] [µg/mL] | MIC (Staphylococcus aureus [10]) [µg/mL] | MIC (Staphylococcus aureus [11]) [µg/mL] | MIC [12] [µg/mL] | MIC (Enterococcus faecium [13]) [µg/mL] | MIC (Staphylococcus aureus [14]) [µg/mL] | MIC (Candida albicans) [µg/mL]
1 | CC[C@H]1OC(=O)[C@H](C)[C@@H](O[C@H]2C[C@@](C)(OC)[C@@H](O)[C@H](C)O2)[C@H](C)[C@@H](O[C@@H]2O[C@H](C)C[C@H](N(C)C)[C@H]2O)[C@](C)(O)C[C@@H](C)C(=O)[C@H](C)[C@@H](O)[C@]1(C)O [ERYTHROMYCIN] | 1 (≈ 1.36 µM) | ≤ 0.03 | > 32 | > 32 | 1 (≈ 1.36 µM) | 2 (≈ 2.73 µM) | > 32 | 32 (≈ 43.6 µM) | 2 (≈ 2.73 µM) | 1 (≈ 1.36 µM) | 0.1 (≈ 0.136 µM) | > 32 | 0.25 (≈ 0.341 µM) | > 32 | 0.1 | > 32
2 | CC(=O)NC[C@H]1CN(c2ccc(N3CCOCC3)c(F)c2)C(=O)O1 [LINEZOLID] | > 32 | 0.5 (≈ 1.48 µM) | > 32 |  |  |  |  |  |  | 2 (≈ 5.93 µM) |  |  | 1 (≈ 2.96 µM) | 32 (≈ 94.9 µM) |  | > 32
3 | C=C(NC(=O)c1csc(-c2nc3c(cc2O)-c2nc(cs2)C(=O)N[C@@H]([C@@H](C)O)C(=O)N/C(=C(\C)OC)c2nc(cs2)C(=O)N[C@@H]2c4nc(cs4)C(=O)N[C@@H](COC(=O)c4[nH]c5cccc6c5c4CO[C@@H]2[C@H](OC)C(=O)OC6)c2nc-3cs2)n1)C(N)=O [THIAZOMYCIN B] | 0.02 (≈ 0.0158 µM) | 0.004 (≈ 0.00316 µM) | 0.1 | 0.03 (≈ 0.0237 µM) | 0.1 (≈ 0.0791 µM) | 0.008 (≈ 0.00633 µM) | 0.03 (≈ 0.0237 µM) | 0.06 (≈ 0.0475 µM) | 0.004 (≈ 0.00316 µM) | 0.03 (≈ 0.0237 µM) | 0.02 (≈ 0.0158 µM) | 0.02 (≈ 0.0158 µM) | 0.03 (≈ 0.0237 µM) | 0.004 (≈ 0.00316 µM) | 0.25 | > 32
4 | CO/C(C)=C1/NC(=O)[C@H]([C@@H](C)O)NC(=O)c2csc(n2)-c2cc(O)c(-c3nc(C(N)=O)cs3)nc2-c2csc(n2)[C@@H]2COC(=O)c3[nH]c4cccc5c4c3CO[C@H]([C@H](O[C@H]3C[C@](C)(O)[C@H](N(C)C)[C@H](C)O3)C(=O)OC5)[C@H](NC(=O)c3csc1n3)c1nc(cs1)C(=O)N2 [THIAZOMYCIN C] | 0.03 (≈ 0.0222 µM) | 0.006 (≈ 0.00444 µM) | 0.1 | 0.1 (≈ 0.0739 µM) | > 0.1 | 0.01 (≈ 0.00739 µM) | 0.1 (≈ 0.0739 µM) | 0.1 (≈ 0.0739 µM) | 0.006 (≈ 0.00444 µM) | 0.1 (≈ 0.0739 µM) | 0.05 (≈ 0.037 µM) | 0.05 (≈ 0.037 µM) | 0.1 (≈ 0.0739 µM) | 0.1 (≈ 0.0739 µM) | 0.1 | > 32
5 | C=C(NC(=O)c1csc(-c2nc3c(cc2O)-c2nc(cs2)C(=O)N[C@@H]([C@@H](C)O)C(=O)N/C(=C(\C)OC)c2nc(cs2)C(=O)N[C@@H]2c4nc(cs4)C(=O)N[C@@H](COC(=O)c4[nH]c5cccc6c5c4CO[C@@H]2[C@H](O[C@H]2C[C@](C)(O)[C@@H](O)[C@H](C)O2)C(=O)OC6)c2nc-3cs2)n1)C(N)=O [THIAZOMYCIN D] | 0.06 (≈ 0.043 µM) | 0.02 (≈ 0.0143 µM) | 1 | 0.1 (≈ 0.0717 µM) | 0.1 (≈ 0.0717 µM) | 0.1 (≈ 0.0717 µM) | 0.1 (≈ 0.0717 µM) | 0.1 (≈ 0.0717 µM) | 0.03 (≈ 0.0215 µM) | 0.06 (≈ 0.043 µM) | 0.03 (≈ 0.0215 µM) | 0.031 (≈ 0.0222 µM) | 0.03 (≈ 0.0215 µM) | 0.1 (≈ 0.0717 µM) | 1 | > 32
6 | C=C(NC(=O)c1csc(-c2nc3c(cc2O)-c2nc(cs2)C(=O)N[C@@H]([C@@H](C)O)C(=O)N/C(=C(\C)OC)c2nc(cs2)C(=O)N[C@@H]([C@H](O)[C@H](O[C@H]2C[C@](C)(O)[C@H](N(C)C)[C@H](C)O2)C(=O)O)c2nc(cs2)C(=O)N[C@@H](CO)c2nc-3cs2)n1)C(N)=O [THIAZOMYCIN E1] |  |  |  |  | > 200 | 200 (≈ 159 µM) |  |  |  |  | 100 (≈ 79.7 µM) |  |  |  |  | 
7 | C=C(NC(=O)c1csc(-c2nc3c(cc2O)-c2nc(cs2)C(=O)N[C@@H]([C@@H](C)O)C(=O)N/C(=C(\C)OC)c2nc(cs2)C(=O)N[C@@H]([C@H](O)[C@H](O)C(=O)O)c2nc(cs2)C(=O)N[C@@H](CO)c2nc-3cs2)n1)C(N)=O [THIAZOMYCIN E2] |  |  |  |  | > 200 | > 200 |  |  |  |  | > 200 |  |  |  |  | 
8 | CO/C(C)=C1/NC(=O)[C@H]([C@@H](C)O)NC(=O)c2csc(n2)-c2cc(O)c(-c3nc(C(N)=O)cs3)nc2-c2csc(n2)[C@H](CO)NC(=O)c2csc(n2)[C@H]([C@H](O)[C@H](O)C(=O)O)NC(=O)c2csc1n2 [THIAZOMYCIN E3] |  |  |  |  | 200 (≈ 197 µM) | 200 (≈ 197 µM) |  |  |  |  | > 200 |  |  |  |  | 
9 | C=C(NC(=O)c1csc(-c2nc3c(cc2O)-c2nc(cs2)C(=O)N[C@@H]([C@@H](C)O)C(=O)N/C(=C(\C)OC)c2nc(cs2)C(=O)N[C@@H]2c4nc(cs4)C(=O)N[C@@H](COC(=O)c4c5c6c(cccc6n4O)COC(=O)[C@@H](O[C@H]4C[C@]6(C)OCN(C)[C@@H]6[C@H](C)O4)[C@H]2OC5)c2nc-3cs2)n1)C(N)=O [THIAZOMYCIN] | 0.01 (≈ 0.00697 µM) | 0.002 (≈ 0.00139 µM) | 0.01 | 0.01 (≈ 0.00697 µM) | 0.02 (≈ 0.0139 µM) | 0.003 (≈ 0.00209 µM) | 0.01 (≈ 0.00697 µM) | 0.01 (≈ 0.00697 µM) | 0.003 (≈ 0.00209 µM) | 0.02 (≈ 0.0139 µM) | 0.006 (≈ 0.00418 µM) | 0.003 (≈ 0.00209 µM) | 0.03 (≈ 0.0209 µM) | 0.002 (≈ 0.00139 µM) | 0.05 | > 32
